Reference: ChEMBL document CHEMBL1155924, “Achieving multi-isoform PI3K inhibition in a series of substituted 3,4-dihydro-2H-benzo[1,4]oxazines” (Bioorg Med Chem Lett, 2008)
Active and inactive are the calls of the source. No cut-off for these calls is given here.

Experiments:
[1] = biological target: T1, Phosphatidylinositol 4,5-bisphosphate 3-kinase catalytic subunit delta isoform (Homo sapiens, UniProt O00329); assay: Inhibition of PI3K delta
T1 sequence (O00329 whole entry): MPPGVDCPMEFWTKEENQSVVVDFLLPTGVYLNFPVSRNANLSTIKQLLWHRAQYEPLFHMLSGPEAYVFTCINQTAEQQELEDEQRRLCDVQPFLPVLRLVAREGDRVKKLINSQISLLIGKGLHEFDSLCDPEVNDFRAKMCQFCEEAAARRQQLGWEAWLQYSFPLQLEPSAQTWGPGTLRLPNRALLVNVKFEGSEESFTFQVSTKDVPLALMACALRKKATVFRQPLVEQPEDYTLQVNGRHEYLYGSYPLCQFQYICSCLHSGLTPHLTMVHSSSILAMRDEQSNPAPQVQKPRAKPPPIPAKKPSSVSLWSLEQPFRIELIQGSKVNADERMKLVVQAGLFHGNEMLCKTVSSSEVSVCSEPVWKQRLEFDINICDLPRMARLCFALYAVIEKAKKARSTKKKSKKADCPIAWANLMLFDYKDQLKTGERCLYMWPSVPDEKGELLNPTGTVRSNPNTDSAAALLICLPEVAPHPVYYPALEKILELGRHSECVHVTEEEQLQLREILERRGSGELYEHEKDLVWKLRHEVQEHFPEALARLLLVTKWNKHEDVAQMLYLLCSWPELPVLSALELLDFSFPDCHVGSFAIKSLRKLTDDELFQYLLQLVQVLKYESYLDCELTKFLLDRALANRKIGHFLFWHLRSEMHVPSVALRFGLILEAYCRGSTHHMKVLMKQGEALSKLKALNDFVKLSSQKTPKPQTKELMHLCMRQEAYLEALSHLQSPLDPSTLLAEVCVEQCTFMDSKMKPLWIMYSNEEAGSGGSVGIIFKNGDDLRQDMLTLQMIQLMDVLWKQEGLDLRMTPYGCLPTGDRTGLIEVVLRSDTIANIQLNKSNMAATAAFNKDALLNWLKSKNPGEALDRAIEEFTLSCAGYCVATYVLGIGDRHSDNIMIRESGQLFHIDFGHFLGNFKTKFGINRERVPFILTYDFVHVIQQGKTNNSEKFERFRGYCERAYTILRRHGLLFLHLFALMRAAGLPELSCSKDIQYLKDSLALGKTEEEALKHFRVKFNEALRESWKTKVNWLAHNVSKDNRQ

[2] = biological target: Phosphatidylinositol 4,5-bisphosphate 3-kinase catalytic subunit gamma isoform (Homo sapiens, UniProt P48736); assay: Inhibition of PI3K gamma
[3] = biological target: Phosphatidylinositol 4,5-bisphosphate 3-kinase catalytic subunit alpha isoform (Homo sapiens, UniProt P42336); assay: Inhibition of PI3K alpha
[4] = biological target: Phosphatidylinositol 4,5-bisphosphate 3-kinase catalytic subunit beta isoform (Homo sapiens, UniProt P42338); assay: Inhibition of PI3K beta
[5] = system: Neutrophil; assay: Inhibition of fMLP-stimulated superoxide production in TNF alpha-primed human neutrophils by spectrophotometry; assay type: functional, cell-based
Summary of the method: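 Human neutrophils were primed with TNFα and stimulated with fMLP, and cellular superoxide production was monitored. Inhibition values are quoted in nM.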

[6] = Clearance in rat microsomes assessed per mg of protein at 0.5 uM; assay type: ADME, Liver, Microsome; conditions: for microsomal CLint at 0.5 µM: liver microsomes
[7] = Clearance in human microsomes assessed per mg of protein at 0.5 uM; assay type: ADME, Microsome
[8] = system: Hepatocyte; assay: Clearance in rat hepatocyte assessed per mg of protein at 2 uM; assay type: ADME, cell-based, Liver; conditions: hepatocytes
[9] = species: Homo sapiens; assay: Selectivity for human PI3K gamma over human PI3K delta
[10] = Cmax in Han-Wistar rat at 3 mg/kg, po; assay type: ADME, organism-based; set-up: dose 3 mg/kg, route oral; conditions: in vivo
Summary of the method: (§1)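 Male-or-unspecified Han–Wistar rats were given a single oral dose of 3 mg/kg. Plasma Cmax is reported in ng/mL and AUC in ng h/mL.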

[11] = AUC in Han-Wistar rat at 3 mg/kg, po; assay type: ADME, organism-based; set-up: dose 3 mg/kg, route oral; conditions: plasma; summary of the method: as §1
[12] = Oral bioavailability in Han-Wistar rat at 3 mg/kg; assay type: ADME, organism-based; conditions: in vivo
[13] = biological target: T2, Testis-specific serine/threonine-protein kinase 1 (Homo sapiens) (UniProt Q9BXA7); assay: Inhibition of TSSK1 at 10 uM
T2 sequence (whole entry): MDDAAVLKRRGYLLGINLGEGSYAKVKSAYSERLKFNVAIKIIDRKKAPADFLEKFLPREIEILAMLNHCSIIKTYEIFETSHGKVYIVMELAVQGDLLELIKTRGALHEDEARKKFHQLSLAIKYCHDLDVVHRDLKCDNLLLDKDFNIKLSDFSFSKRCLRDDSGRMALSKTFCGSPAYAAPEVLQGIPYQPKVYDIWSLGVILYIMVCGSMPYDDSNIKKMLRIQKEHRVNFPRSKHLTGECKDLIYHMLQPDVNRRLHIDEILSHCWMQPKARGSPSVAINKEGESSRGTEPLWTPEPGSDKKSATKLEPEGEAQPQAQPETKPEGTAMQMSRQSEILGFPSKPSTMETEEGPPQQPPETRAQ

[14] = biological target: Serine/threonine-protein kinase pim-1 (Homo sapiens) (UniProt P11309); assay: Inhibition of PIM1 at 10 uM
[15] = Inhibition of CaMK2 at 10 uM
[16] = Inhibition of CK1 at 10 uM
[17] = biological target: T3, Serine/threonine-protein kinase mTOR (Homo sapiens, UniProt P42345); assay: Inhibition of mTOR at 10 uM
[18] = system: Rattus norvegicus; assay: Inhibition of anti-CD3-induced IL2 release in po dosed Lewis rat blood; assay type: functional
Summary of the method: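 Acute T-cell activation was induced by anti-CD3 antibody in male Lewis rats. Compound was given orally, and IL2 released into blood was measured. Percent inhibition of IL-2 was plotted against log dose (mg/kg) to derive ED50. Values are mean ± SEM, n = 8.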

[19] = biological target: T3, Serine/threonine-protein kinase mTOR; assay: Inhibition of mTOR
[20] = biological target: Mitogen-activated protein kinase 14 (Homo sapiens) (UniProt Q16539); assay: Inhibition of SAPK2a at 10 uM
[21] = Clearance in Han-Wistar rat at 1 mg/kg, iv; assay type: ADME, organism-based; set-up: dose 1 mg/kg, route intravenous; conditions: in vivo
Summary of the method: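 Han–Wistar rats were dosed intravenously at 1 mg/kg. Clearance is reported in mL/min/kg.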

Chain of Phosphatidylinositol 4,5-bisphosphate 3-kinase catalytic subunit alpha isoform (P42336 whole entry, canonical isoform): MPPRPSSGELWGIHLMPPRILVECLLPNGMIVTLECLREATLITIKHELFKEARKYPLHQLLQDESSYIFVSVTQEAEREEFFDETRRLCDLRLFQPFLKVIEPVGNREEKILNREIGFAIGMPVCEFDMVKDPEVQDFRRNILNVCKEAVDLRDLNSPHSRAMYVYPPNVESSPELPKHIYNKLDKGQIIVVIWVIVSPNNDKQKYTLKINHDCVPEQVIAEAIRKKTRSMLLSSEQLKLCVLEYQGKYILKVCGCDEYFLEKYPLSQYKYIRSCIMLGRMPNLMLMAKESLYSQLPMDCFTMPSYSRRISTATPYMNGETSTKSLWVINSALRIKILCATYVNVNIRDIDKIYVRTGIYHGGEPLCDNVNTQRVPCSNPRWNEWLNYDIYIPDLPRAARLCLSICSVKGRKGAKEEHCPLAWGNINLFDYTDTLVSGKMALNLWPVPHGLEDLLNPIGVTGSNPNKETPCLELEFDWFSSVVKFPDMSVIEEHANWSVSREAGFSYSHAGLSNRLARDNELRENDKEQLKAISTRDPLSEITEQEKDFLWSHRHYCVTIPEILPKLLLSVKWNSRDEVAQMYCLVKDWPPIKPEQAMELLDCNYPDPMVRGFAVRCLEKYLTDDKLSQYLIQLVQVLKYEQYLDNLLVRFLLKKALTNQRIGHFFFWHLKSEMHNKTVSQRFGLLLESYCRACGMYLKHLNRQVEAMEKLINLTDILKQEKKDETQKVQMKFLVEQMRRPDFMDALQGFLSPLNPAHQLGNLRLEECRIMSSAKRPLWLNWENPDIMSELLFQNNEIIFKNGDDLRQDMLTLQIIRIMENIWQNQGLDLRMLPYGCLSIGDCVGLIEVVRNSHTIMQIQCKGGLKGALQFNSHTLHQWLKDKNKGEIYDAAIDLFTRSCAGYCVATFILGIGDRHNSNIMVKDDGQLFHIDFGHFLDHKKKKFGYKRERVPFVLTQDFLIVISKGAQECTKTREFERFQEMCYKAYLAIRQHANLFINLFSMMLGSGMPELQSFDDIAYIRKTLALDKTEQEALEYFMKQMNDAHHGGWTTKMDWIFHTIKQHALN
Chain of Phosphatidylinositol 4,5-bisphosphate 3-kinase catalytic subunit gamma isoform (P48736 whole entry, canonical isoform): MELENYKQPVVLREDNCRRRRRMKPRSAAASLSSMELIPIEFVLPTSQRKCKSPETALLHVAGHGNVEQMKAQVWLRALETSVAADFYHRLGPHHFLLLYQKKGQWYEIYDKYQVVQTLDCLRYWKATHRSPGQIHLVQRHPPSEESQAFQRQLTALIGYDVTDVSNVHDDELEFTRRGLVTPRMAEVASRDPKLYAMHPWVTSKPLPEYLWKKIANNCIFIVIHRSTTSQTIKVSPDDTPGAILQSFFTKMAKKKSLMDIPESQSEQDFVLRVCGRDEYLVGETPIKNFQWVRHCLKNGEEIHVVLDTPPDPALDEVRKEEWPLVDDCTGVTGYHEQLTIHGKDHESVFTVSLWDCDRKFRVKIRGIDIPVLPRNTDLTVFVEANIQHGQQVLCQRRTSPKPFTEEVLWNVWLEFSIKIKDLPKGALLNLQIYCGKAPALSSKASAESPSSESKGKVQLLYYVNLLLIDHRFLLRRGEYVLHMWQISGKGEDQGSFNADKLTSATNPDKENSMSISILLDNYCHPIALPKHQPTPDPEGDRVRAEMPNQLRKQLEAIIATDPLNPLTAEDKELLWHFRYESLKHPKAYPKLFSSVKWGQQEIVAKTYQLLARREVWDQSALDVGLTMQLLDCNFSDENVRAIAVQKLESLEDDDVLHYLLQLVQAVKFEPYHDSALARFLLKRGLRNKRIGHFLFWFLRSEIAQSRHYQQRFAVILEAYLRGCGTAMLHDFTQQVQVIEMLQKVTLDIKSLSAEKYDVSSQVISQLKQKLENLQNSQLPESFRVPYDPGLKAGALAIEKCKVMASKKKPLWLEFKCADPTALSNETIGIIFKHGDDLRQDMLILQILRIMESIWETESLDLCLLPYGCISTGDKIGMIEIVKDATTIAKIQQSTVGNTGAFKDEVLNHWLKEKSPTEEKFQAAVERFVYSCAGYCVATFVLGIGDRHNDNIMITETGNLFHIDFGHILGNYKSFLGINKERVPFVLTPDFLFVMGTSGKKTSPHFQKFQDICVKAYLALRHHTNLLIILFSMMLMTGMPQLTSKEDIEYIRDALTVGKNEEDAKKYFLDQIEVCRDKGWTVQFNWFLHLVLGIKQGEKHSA
Chain of Phosphatidylinositol 4,5-bisphosphate 3-kinase catalytic subunit beta isoform (P42338 whole entry, canonical isoform): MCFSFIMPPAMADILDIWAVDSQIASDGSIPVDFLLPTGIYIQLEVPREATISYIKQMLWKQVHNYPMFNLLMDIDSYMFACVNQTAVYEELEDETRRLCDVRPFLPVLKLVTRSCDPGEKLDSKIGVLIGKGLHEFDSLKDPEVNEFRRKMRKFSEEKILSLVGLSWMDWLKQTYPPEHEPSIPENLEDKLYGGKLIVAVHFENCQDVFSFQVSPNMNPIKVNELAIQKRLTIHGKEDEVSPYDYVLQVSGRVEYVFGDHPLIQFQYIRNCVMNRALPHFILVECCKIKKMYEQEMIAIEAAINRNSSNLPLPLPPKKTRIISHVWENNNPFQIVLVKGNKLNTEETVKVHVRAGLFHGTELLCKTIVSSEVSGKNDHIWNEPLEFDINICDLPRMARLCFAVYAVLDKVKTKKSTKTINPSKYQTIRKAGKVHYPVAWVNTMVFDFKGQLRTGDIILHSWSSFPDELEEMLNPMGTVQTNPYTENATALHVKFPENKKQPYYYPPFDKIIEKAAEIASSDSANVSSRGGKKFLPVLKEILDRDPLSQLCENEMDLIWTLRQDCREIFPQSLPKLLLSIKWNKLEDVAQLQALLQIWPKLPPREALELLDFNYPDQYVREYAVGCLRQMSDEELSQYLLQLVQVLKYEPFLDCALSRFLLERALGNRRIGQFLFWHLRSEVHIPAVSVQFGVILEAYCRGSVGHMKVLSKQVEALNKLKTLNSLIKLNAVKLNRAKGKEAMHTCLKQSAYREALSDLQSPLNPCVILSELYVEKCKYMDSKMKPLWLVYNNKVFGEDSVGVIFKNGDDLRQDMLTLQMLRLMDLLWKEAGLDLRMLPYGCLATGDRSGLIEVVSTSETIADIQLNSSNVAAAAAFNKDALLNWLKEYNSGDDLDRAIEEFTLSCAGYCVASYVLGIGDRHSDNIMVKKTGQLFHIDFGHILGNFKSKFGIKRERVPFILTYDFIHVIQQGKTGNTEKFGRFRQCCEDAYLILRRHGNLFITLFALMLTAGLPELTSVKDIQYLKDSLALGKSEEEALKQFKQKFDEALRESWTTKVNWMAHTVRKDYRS
Chain of Serine/threonine-protein kinase pim-1 (Homo sapiens) (P11309 whole entry, looked up): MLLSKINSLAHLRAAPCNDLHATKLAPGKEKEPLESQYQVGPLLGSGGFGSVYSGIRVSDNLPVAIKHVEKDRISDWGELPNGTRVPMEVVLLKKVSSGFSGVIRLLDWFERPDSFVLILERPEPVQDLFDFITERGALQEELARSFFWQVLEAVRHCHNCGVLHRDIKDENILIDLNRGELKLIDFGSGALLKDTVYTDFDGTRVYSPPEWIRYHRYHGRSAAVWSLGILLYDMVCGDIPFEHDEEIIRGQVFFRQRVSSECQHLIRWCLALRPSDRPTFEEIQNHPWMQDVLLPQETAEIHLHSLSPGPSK
Chain of Mitogen-activated protein kinase 14 (Homo sapiens) (Q16539 whole entry): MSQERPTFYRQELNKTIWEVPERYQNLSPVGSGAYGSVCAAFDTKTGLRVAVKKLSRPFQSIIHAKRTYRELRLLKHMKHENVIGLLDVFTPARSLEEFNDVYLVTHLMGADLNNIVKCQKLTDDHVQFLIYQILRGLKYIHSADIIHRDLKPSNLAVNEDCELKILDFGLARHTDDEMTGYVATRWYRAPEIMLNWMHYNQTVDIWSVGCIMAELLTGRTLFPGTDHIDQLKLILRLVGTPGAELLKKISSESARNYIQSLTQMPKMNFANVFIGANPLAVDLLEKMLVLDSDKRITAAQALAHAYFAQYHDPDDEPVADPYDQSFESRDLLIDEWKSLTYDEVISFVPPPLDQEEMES

Row | Structure (SMILES) | IC50 [1] [nM] | IC50 [2] [nM] | IC50 [3] [nM] | IC50 [4] [nM] | also measured
1 | COc1ccc2c(c1)OCCN2c1nc2c(s1)C(=O)NC(C)(C)C2 | 230 | 440 | 1130 | 1590 | –
2 | CC1(C)CC(=O)c2sc(N3CCOc4ccc(-c5ccccc5)cc43)nc2C1 | 80 | 854 | 2670 | 7990 | IC50 [5]: 267 nM; clearance ([6]; microsomes, 0.5 µM): 15 µL/min/mg; clearance ([7]; 0.5 µM): 18 µL/min/mg
3 | CC1(C)CC(=O)c2sc(N3CCOc4ncccc43)nc2C1 | 5730 | 6650 | 11300 | 5310 | –
4 | CN(C)Cc1ccc2c(c1)N(c1nc3c(s1)C(=O)NC(C)(C)C3)CCO2 | 7570 | > 20000 | > 20000 | 10300 | –
5 | Cn1cc(-c2ccc3c(c2)N(c2nc4c(s2)C(=O)CC(C)(C)C4)CCO3)cn1 | 49 | 52 | 294 | 336 | IC50 [5]: 44 nM; microsomal CLint at 0.5 µM [6]: 39 µL/min/mg; microsomal CLint at 0.5 µM [7]: 36 µL/min/mg; CL [8]: 8 µL/min/mg
6 | Cc1ccc2c(c1)OCCN2c1nc2c(s1)C(=O)NC(C)(C)C2 | 605 | 531 | – | 1620 | –
7 | Cc1ccc(-c2ccc3c(c2)N(c2nc4c(s2)C(=O)CC(C)(C)C4)CCO3)cn1 | 26 | 73 | 164 | 308 | microsomal CLint at 0.5 µM [6]: 25 µL/min/mg; microsomal CLint at 0.5 µM [7]: 48 µL/min/mg
8 | Cc1nc(-c2ccc3c(c2)N(c2nc4c(s2)C(=O)NC(C)(C)C4)CCO3)c[nH]1 | 51 | 107 | 636 | 325 | –
9 | CC1(C)CC(=O)c2sc(N3CCOCC3)nc2C1 | – | – | – | – | microsomal CLint at 0.5 µM [6]: 6 µL/min/mg; CL [8]: 7 µL/min/mg
10 | CC1(C)CC(=O)c2sc(N3CCOc4cc(Br)ccc43)nc2C1 | 549 | 3130 | 2850 | 5340 | –
11 | CC1(C)Cc2nc(N3CCOc4cnccc43)sc2C(=O)N1 | > 20000 | – | – | – | –
12 | CC1(C)Cc2nc(N3CCOc4ccccc43)sc2C(=O)N1 | 1630 | 959 | – | 1230 | fold change (FC) [9]: 2
13 | Cc1cccc2c1OCCN2c1nc2c(s1)C(=O)NC(C)(C)C2 | 15300 | – | – | – | –
14 | CC1(C)Cc2nc(N3CCOc4cc(F)ccc43)sc2C(=O)N1 | 783 | 357 | – | 1240 | –
15 | Cc1ccc(-c2ccc3c(c2)N(c2nc4c(s2)C(=O)NC(C)(C)C4)CCO3)nn1 | – | – | – | – | Cmax [10]: 185 ng/mL; AUC [11]: 2470 ng·h/mL; bioavailability [12]: 66%
16 | CC1(C)CC(=O)c2sc(N3CCOc4ccc(-c5ccccn5)cc43)nc2C1 | 74 | 258 | 677 | 2000 | –
17 | CC1(C)CC(=O)c2sc(N3CCOc4ccccc43)nc2C1 | 614 | 829 | 676 | 511 | fold change (FC) [9]: 2; IC50 [5]: 759 nM; microsomal CLint at 0.5 µM [6]: 220 µL/min/mg; microsomal CLint at 0.5 µM [7]: 47 µL/min/mg; CL [8]: 162 µL/min/mg
18 | CC(=O)c1ccc2c(c1)N(c1nc3c(s1)C(=O)NC(C)(C)C3)CCO2 | 366 | 318 | – | 1450 | –

Row | Structure (SMILES) | IC50 [1] [nM] | IC50 [2] [nM] | IC50 [3] [nM] | IC50 [4] [nM] | also measured
19 | CC1(C)Cc2nc(N3CCOc4ccc(-c5cnc[nH]5)cc43)sc2C(=O)N1 | 81 | 163 | 736 | 727 | –
20 | CC1(C)CC(=O)c2sc(N3CCOc4ccc(Br)cc43)nc2C1 | 249 | 829 | 1970 | 1920 | –
21 | CC1(C)Cc2nc(N3CCOc4c(F)cccc43)sc2C(=O)N1 | 11200 | 16800 | – | 11700 | –
22 | Cn1ccnc1-c1ccc2c(c1)N(c1nc3c(s1)C(=O)NC(C)(C)C3)CCO2 | 285 | 819 | 2900 | 3520 | –
23 | Cc1ccc(-c2ccc3c(c2)N(c2nc4c(s2)C(=O)NC(C)(C)C4)CCO3)cn1 | 21 | 28 | 116 | 452 | inhibition [13]: > 80%; inhibition [14]: > 80%; inhibition [15]: > 80%; inhibition [16]: > 80%; Activity [17]: inactive; IC50 [5]: 57 nM; microsomal CLint at 0.5 µM [6]: 17 µL/min/mg; microsomal CLint at 0.5 µM [7]: 25 µL/min/mg; CL [8]: 7 µL/min/mg; Cmax [10]: 649 ng/mL; AUC [11]: 2880 ng·h/mL; ED50 [18]: 15 mg/kg; IC50 [19]: > 15000 nM
24 | CC1(C)CC(=O)c2sc(N3CCOc4ccc(-c5cn[nH]c5)cc43)nc2C1 | 17 | 77 | 188 | 298 | –
25 | CC1(C)Cc2nc(N3CCOc4ccc(C5CC5)cc43)sc2C(=O)N1 | 155 | 210 | – | 834 | –
26 | CC1(C)Cc2nc(N3CCOc4ccc(-c5ccn[nH]5)cc43)sc2C(=O)N1 | 90 | 145 | 917 | 1470 | –
27 | CC1(C)CC(=O)c2sc(N3CCOc4ccc(-c5cccnc5)cc43)nc2C1 | 20 | 113 | 172 | 376 | –
28 | Cn1cc(-c2ccc3c(c2)N(c2nc4c(s2)C(=O)NC(C)(C)C4)CCO3)cn1 | – | – | – | – | inhibition [14]: > 50%; inhibition [20]: > 50%; clearance [8]: 0 µL/min/mg; Cmax [10]: 1220 ng/mL; AUC [11]: 6160 ng·h/mL; clearance [21]: 7 mL/min/kg; bioavailability [12]: 97%; ED50 [18]: 25 mg/kg
29 | CC1(C)Cc2nc(N3CCOc4ccc(Br)cc43)sc2C(=O)N1 | 153 | 321 | 1110 | 1620 | –
30 | CC1(C)CC(=O)c2sc(N3CCOc4cc(-c5ccccc5)ccc43)nc2C1 | 1050 | > 20000 | > 20000 | – | –
31 | Cc1ccc2c(c1)N(c1nc3c(s1)C(=O)NC(C)(C)C3)CCO2 | 357 | 617 | 1810 | 964 | –
32 | CC1(C)Cc2nc(N3CCOCC3)sc2C(=O)N1 | 722 | 5280 | 2370 | 450 | IC50 [5]: 2960 nM; microsomal CLint at 0.5 µM [7]: 1 µL/min/mg; CL [8]: 1 µL/min/mg
33 | CC1(C)CC(=O)c2sc(N3CCOc4ccc(-c5ccncc5)cc43)nc2C1 | 94 | 159 | 825 | 1050 | –
34 | CC1(C)Cc2nc(N3CCOc4ccc(-c5ncccn5)cc43)sc2C(=O)N1 | 123 | 189 | 791 | 623 | –
35 | CC1(C)Cc2nc(N3CCOc4ccc(-c5ccccc5)cc43)sc2C(=O)N1 | 50 | 80 | – | 3660 | IC50 [5]: 573 nM; microsomal CLint at 0.5 µM [6]: 39 µL/min/mg; microsomal CLint at 0.5 µM [7]: 21 µL/min/mg
